Measured values from ChEMBL document CHEMBL2321795, “Solubility-driven optimization of (pyridin-3-yl) benzoxazinyl-oxazolidinones leading to a promising antibacterial agent” (J Med Chem, 2013).
Values after ≈ are worked out from the molar mass of the structure shown.

Tests used:
[1] = Cmax in Sprague-Dawley rat at 15 mg/kg, po by LC-MS analysis; type: ADME, organism-based; parameters: dose 15 mg/kg, route oral; conditions: in vivo
Procedure, shortened: (§1)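 Rats were dosed orally or by intravenous injection. For prodrugs, all parameters were based on the active parent antibacterial detected in plasma, and each prodrug dose was also given as an equivalent parent dose. Parameters were Cmax, Tmax, elimination T1/2, AUC from the concentration–time curve, clearance and oral bioavailability F.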

Enterococcus faecium [2] = experiment: Ratio of linezolid MIC to compound MIC for linezolid-resistant Enterococcus faecium; type: functional
Procedure, shortened: (§2)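 Agar dilution per NCCLS, with linezolid tested alongside as control. Compounds were diluted 2-fold in sterile water, then 10-fold into Mueller–Hinton agar (final 16–0.03125 μg/mL). Strains (E. faecalis 3, E. faecium 3, S. aureus 3, S. epidermidis 1) were grown in MH broth at 35 °C for 8 h, adjusted to 0.5 McFarland, multipoint-inoculated, and incubated at 35 °C for 16 h. The ratio is linezolid MIC over compound MIC.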

Enterococcus faecalis [3] = experiment: Ratio of linezolid MIC to compound MIC for linezolid-resistant Enterococcus faecalis; type: functional; procedure, shortened: as §2
[4] = system: Staphylococcus epidermidis; experiment: Ratio of linezolid MIC to compound MIC for linezolid-resistant Staphylococcus epidermidis; type: functional; procedure, shortened: as §2
Staphylococcus aureus [5] = experiment: Ratio of linezolid MIC to compound MIC for linezolid-resistant Staphylococcus aureus; type: functional; procedure, shortened: as §2
Enterococcus faecium [6] = experiment: Antibacterial activity against linezolid-resistant Enterococcus faecium after 16 hrs by NCCLS agar dilution method; type: functional
Procedure, shortened: (§3)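 Agar dilution MIC. Stocks were 320 μg/mL in 50% aqueous DMSO, 2-fold serially diluted in sterile water, then diluted 10-fold into Mueller–Hinton agar to give 16–0.03125 μg/mL final. Organisms were grown in MH broth at 35 °C for 8 h and adjusted to 0.5 McFarland. They were spotted onto drug-containing plates with a multipoint inoculator and incubated at 35 °C for 16 h. Linezolid was the positive control.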

Enterococcus faecalis [7] = experiment: Antibacterial activity against linezolid-resistant Enterococcus faecalis after 16 hrs by NCCLS agar dilution method; type: functional; procedure, shortened: as §3
[8] = system: Staphylococcus epidermidis; experiment: Antibacterial activity against linezolid-resistant Staphylococcus epidermidis after 16 hrs by NCCLS agar dilution method; type: functional; procedure, shortened: as §3
Staphylococcus aureus [9] = experiment: Antibacterial activity against linezolid-resistant Staphylococcus aureus after 16 hrs by NCCLS agar dilution method; type: functional; procedure, shortened: as §3
Staphylococcus aureus [10] = experiment: Antibacterial activity against Staphylococcus aureus ATCC 29213 after 16 hrs by NCCLS agar dilution method; type: functional; conditions: ATCC 29213, 16 h; procedure, shortened: as §3
Enterococcus faecalis [11] = experiment: Antibacterial activity against Enterococcus faecalis after 16 hrs by NCCLS agar dilution method; type: functional
Procedure, shortened: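 Agar dilution MIC per NCCLS, 6 E. faecalis strains. Stock was 320 μg/mL in 50% water/DMSO, serially 2-fold diluted in sterile water, then 10-fold into Mueller–Hinton agar to give 16–0.03125 μg/mL final. Inocula came from MH broth cultures grown 8 h at 35 °C, adjusted to 0.5 McFarland and spotted by multipoint inoculator. Plates were read after 16 h at 35 °C.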

Streptococcus pneumoniae = experiment: Antibacterial activity against penicillin-resistant Streptococcus pneumoniae after 16 hrs by NCCLS agar dilution method; type: functional; procedure, shortened: as §3
[12] = system: Staphylococcus epidermidis; experiment: Antibacterial activity against methicillin-resistant Staphylococcus epidermidis after 16 hrs by NCCLS agar dilution method; type: functional; procedure, shortened: as §3
[13] = system: Staphylococcus epidermidis; experiment: Antibacterial activity against methicillin-sensitive Staphylococcus epidermidis after 16 hrs by NCCLS agar dilution method; type: functional; procedure, shortened: as §3
Staphylococcus aureus [14] = experiment: Antibacterial activity against methicillin-resistant Staphylococcus aureus after 16 hrs by NCCLS agar dilution method; type: functional; procedure, shortened: as §3
Staphylococcus aureus [15] = experiment: Antibacterial activity against methicillin-sensitive Staphylococcus aureus after 16 hrs by NCCLS agar dilution method; type: functional; procedure, shortened: as §3
[16] = Oral bioavailability in Sprague-Dawley rat at 15 mg/kg; type: ADME, organism-based; conditions: in vivo; procedure, shortened: as §1
[17] = Clearance in Sprague-Dawley rat at 5 mg/kg, iv by LC-MS analysis; type: ADME, organism-based; parameters: dose 5 mg/kg, route intravenous; conditions: in vivo
Procedure, shortened: (§4)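 Rats received the compound by intravenous injection, with oral dosing run in parallel. Clearance (CLz) is reported in L/h/kg. Elimination half-life (T1/2) is reported in h and was taken from the plasma concentration–time profile.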

[18] = AUC in Sprague-Dawley rat at 5 mg/kg, iv by LC-MS analysis; type: ADME, organism-based; parameters: dose 5 mg/kg, route intravenous; conditions: plasma
Procedure, shortened: (§5)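 Rats dosed orally or by intravenous injection. AUC is the area under the plasma concentration–time curve. For the prodrug entries, all PK values were based on the amount of the active parent antibacterial detected, not the administered prodrug.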

[19] = AUC in Sprague-Dawley rat at 15 mg/kg, po by LC-MS analysis; type: ADME, organism-based; parameters: dose 15 mg/kg, route oral; conditions: plasma; procedure, shortened: as §5
[20] = Elimination half life in Sprague-Dawley rat at 5 mg/kg, iv by LC-MS analysis; type: ADME, organism-based; parameters: dose 5 mg/kg, route intravenous; conditions: in vivo, read-out: beta t1/2 (converted); procedure, shortened: as §4
[21] = Tmax in Sprague-Dawley rat at 15 mg/kg, po by LC-MS analysis; type: ADME, organism-based; parameters: dose 15 mg/kg, route oral; conditions: in vivo; procedure, shortened: as §1
[22] = Elimination half life in Sprague-Dawley rat at 15 mg/kg, po by LC-MS analysis; type: ADME, organism-based; parameters: dose 15 mg/kg, route oral; conditions: in vivo, read-out: beta t1/2 (converted); procedure, shortened: as §1
[23] = target: Voltage-gated inwardly rectifying potassium channel KCNH2 (Homo sapiens, UniProt Q12809)
Chain of Voltage-gated inwardly rectifying potassium channel KCNH2 (Q12809 whole entry): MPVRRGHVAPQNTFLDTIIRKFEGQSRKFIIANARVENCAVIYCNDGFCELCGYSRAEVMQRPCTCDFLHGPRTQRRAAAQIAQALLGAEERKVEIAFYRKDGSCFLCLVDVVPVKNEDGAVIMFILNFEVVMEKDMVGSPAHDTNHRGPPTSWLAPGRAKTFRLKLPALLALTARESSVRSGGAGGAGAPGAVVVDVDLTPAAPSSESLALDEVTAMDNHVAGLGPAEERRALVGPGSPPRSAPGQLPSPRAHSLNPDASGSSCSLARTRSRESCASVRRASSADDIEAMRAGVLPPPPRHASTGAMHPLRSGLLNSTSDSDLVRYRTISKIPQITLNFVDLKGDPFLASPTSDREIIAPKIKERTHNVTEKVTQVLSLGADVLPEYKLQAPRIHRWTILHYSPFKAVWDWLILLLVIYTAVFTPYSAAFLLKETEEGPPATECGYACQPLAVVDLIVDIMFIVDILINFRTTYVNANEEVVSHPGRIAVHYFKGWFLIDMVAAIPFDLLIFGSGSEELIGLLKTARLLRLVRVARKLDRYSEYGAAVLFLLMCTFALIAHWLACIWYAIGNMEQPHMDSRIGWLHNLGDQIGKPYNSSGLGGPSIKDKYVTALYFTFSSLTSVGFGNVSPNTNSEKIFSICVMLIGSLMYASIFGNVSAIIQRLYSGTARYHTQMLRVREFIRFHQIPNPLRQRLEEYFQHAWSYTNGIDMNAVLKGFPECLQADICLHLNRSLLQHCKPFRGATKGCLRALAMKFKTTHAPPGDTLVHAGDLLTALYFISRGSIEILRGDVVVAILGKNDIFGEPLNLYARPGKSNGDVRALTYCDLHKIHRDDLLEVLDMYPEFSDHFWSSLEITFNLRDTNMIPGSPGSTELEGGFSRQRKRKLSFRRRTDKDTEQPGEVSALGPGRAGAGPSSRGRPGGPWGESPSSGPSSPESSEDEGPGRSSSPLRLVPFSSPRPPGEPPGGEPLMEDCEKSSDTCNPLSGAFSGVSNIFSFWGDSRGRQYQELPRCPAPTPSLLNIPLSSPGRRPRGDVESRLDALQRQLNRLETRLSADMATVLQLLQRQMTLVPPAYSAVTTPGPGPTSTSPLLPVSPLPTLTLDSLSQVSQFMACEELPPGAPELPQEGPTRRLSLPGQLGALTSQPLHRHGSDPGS

hERG (KCNH2) = hERG (KCNH2) (Homo sapiens, UniProt Q12809); experiment: Inhibition of human ERG at 30 uM relative to control
Chain of hERG (KCNH2) (Q12809 whole entry): as above

[24] = Cmax in Sprague-Dawley rat at 50 mg/kg, po by LC-MS analysis; type: ADME, organism-based; parameters: dose 50 mg/kg, route oral; conditions: in vivo; procedure, shortened: as §1
[25] = AUC in Sprague-Dawley rat at 50 mg/kg, po by LC-MS analysis; type: ADME, organism-based; parameters: dose 50 mg/kg, route oral; conditions: plasma; procedure, shortened: as §1
[26] = Elimination half life in Sprague-Dawley rat at 50 mg/kg, po by LC-MS analysis; type: ADME, organism-based; parameters: dose 50 mg/kg, route oral; conditions: in vivo, read-out: beta t1/2 (converted); procedure, shortened: as §1
[27] = Tmax in Sprague-Dawley rat at 50 mg/kg, po by LC-MS analysis; type: ADME, organism-based; parameters: dose 50 mg/kg, route oral; conditions: in vivo; procedure, shortened: as §1

Row | Compound | MIC (Enterococcus faecium [6]) [µg/mL] | MIC (Enterococcus faecalis [7]) [µg/mL] | MIC [8] [µg/mL] | MIC (Staphylococcus aureus [9]) [µg/mL] | MIC (Staphylococcus aureus [10]) [µg/mL] | MIC (Enterococcus faecalis [11]) [µg/mL] | MIC (Streptococcus pneumoniae) [µg/mL] | MIC [12] [µg/mL] | MIC [13] [µg/mL] | MIC (Staphylococcus aureus [14]) [µg/mL] | MIC (Staphylococcus aureus [15]) [µg/mL] | further results
1 | CN1C[C@@H](c2ccc(-c3ccc4c(c3)OC[C@H]3[C@H](CO)OC(=O)N43)cn2)OC1=O | 2 (≈ 5.03 µM) | 2 (≈ 5.03 µM) | 2 (≈ 5.03 µM) | 4 (≈ 10.1 µM) | 0.5 (≈ 1.26 µM) | 1 (≈ 2.52 µM) | 0.5 (≈ 1.26 µM) | 0.25 (≈ 0.629 µM) | 0.25 (≈ 0.629 µM) | 0.5 (≈ 1.26 µM) | 0.5 (≈ 1.26 µM) | Cmax [1]: 809 ng/mL; Ratio (Enterococcus faecium [2]): 4; Ratio (Enterococcus faecalis [3]): 4; Ratio [4]: 4; Ratio (Staphylococcus aureus [5]): 4; bioavailability [16]: 44.8%; clearance [17]: 53.7 mL/min/kg; AUC [18]: 1560 ng·h/mL; AUC [19]: 2170 ng·h/mL; half-life [20]: 2.51 h; Tmax [21]: 1 h; half-life [22]: 1.93 h; IC50 [23]: > 40 µM
2 | C[C@@H](O)C(=O)c1ccc(-c2ccc3c(c2)OC[C@H]2[C@H](CO)OC(=O)N32)cn1 | 4 (≈ 10.8 µM) | 4 (≈ 10.8 µM) | 4 (≈ 10.8 µM) | 8 (≈ 21.6 µM) | 0.25 (≈ 0.675 µM) | 1 (≈ 2.7 µM) | 0.25 (≈ 0.675 µM) | 0.125 (≈ 0.338 µM) | 0.125 (≈ 0.338 µM) | 0.125 (≈ 0.338 µM) | 0.25 (≈ 0.675 µM) | inhibition at 30 µM (hERG (KCNH2)): 18.4%
3 | N#Cc1ccc(-c2ccc3c(c2)OC[C@H]2[C@H](CO)OC(=O)N32)cn1 | 2 (≈ 6.19 µM) | 2 (≈ 6.19 µM) | 4 (≈ 12.4 µM) | 4 (≈ 12.4 µM) | 0.25 (≈ 0.773 µM) | 1 (≈ 3.09 µM) | 0.25 (≈ 0.773 µM) | 0.125 (≈ 0.387 µM) | 0.25 (≈ 0.773 µM) | 0.25 (≈ 0.773 µM) | 0.25 (≈ 0.773 µM) | Cmax [24]: 3020 ng/mL; AUC [25]: 33400 ng·h/mL; half-life [26]: 4.69 h; Tmax [27]: 4.5 h
